Fh CTSL1 inh = blocks F. hepatica cathepsin L1 in PFM18AAP counter-screen; recombinant F. hepatica cathepsin L1, Z-Leu-Arg-MCA fluorescence; inhibition, % at 5.96 µM; 300,000 compounds, 0.49% hits; AID 1906;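 active means inhibition above the mean of all tested compounds plus 3 SD, set per screening campaign, cut at about 17% in these data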;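 further: 0% = plate median of test compound wells and 100% = 1 µM Z-Phe-Ala-diazomethylketone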
UCH37 DUB inh = human UCH37 deubiquitinating enzyme inhibition | inhibition, % (test concentration not listed) | 330,000 compounds, 0.33% hits | AID 588478 | purified proteasome/UCH37, Ub-AMC cleavage fluorescence | Q9Y5K5;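 active means mean inhibition over replicate wells above about 20%, limit read from the data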;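 further: 0% = compound-free wells with enzyme and 100% = wells lacking proteasome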
Target sequence (Q9Y5K5 whole entry, looked up): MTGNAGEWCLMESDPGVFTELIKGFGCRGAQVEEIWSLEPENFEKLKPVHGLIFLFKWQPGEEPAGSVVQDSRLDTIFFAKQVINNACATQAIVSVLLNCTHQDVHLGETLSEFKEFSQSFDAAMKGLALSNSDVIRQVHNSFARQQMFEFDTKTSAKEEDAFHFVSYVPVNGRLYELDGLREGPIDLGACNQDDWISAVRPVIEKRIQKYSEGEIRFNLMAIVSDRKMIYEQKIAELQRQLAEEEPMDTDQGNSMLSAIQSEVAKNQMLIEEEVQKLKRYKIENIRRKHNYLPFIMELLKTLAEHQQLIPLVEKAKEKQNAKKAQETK
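System: Proteasome-associated human UCH37 deubiquitinase; Input: 0.15 nM proteasome in added enzyme buffer; Also added: Ub-AMC substrate from 1 µM stock; Incubation: 30 min compound-proteasome preincubation then 25 min substrate reaction, room temperature; Detection: fluorescence, ex 355 nm, em 460 nm; Read-out: % inhibition of Ub-AMC cleavage fluorescence; Benchmarks: no-proteasome and no-compound wells.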
UBC13 polyUb = human UBC13 polyubiquitination inhibition; inhibition, % at 20 µM; 330,000 compounds, 0.47% hits; P61088; UBC13 polyubiquitin chain formation, TR-FRET; in the data active means inhibition above about 45%, passing the limit was not always enough
PREPL inh = inhibits the human prolyl oligopeptidase-like enzyme; Q4J6C6; 320,000 compounds, 0.68% hits; AID 2751; recombinant PREPL, fluorescence polarization activity-based probe; inhibition, % at 5.96 µM; in the data active means inhibition above about 43%;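 further: 0% = enzyme with DMSO and 100% = wells lacking enzyme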
PP5 primary = PP5 (human) phosphatase inhibition | inhibition, % at 6.7 µM | AID 1987 | purified PP5c, OMFP substrate fluorescence | 320,000 compounds, 0.18% hits | P53041;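 active means inhibition above the campaign's mean inhibition across all tested compounds plus 3 SD, cut at about 9.5% in these data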;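 further: 0% = DMSO only and 100% = 100 µM cantharidin control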
PP1 inh = PP1-alpha (human) inhibition in PP5 counter-screen | purified PP1alpha, OMFP fluorescence | P62136 | 320,000 compounds, 0.9% hits | inhibition, % at 6.7 µM;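 active means inhibition above the mean inhibition of all tested compounds plus 3 SD, computed separately for each screening campaign, cut at about 15% in these data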
UCH37 confirm = confirmation of human UCH37 deubiquitinating enzyme inhibitors; inhibition, % at 20 µM; shares compounds with UCH37 DUB inh; Proteasome-bound UCH37, Ub-AMC cleavage fluorescence; 480 compounds, 27% hits;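 active means average inhibition over replicates above about 50%, so the earlier screening hit is confirmed, limit read from the data; inactive means the rest, counted as false positives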;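 further: based on cleavage rate fitted by regression over a 30 min kinetic read; 0% = proteasome plus Ub-AMC and 100% = Ub-AMC without proteasome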
* = called active by the depositor; / = not tested or not shown. Only some compounds are listed: those with a hit (about 2.3% of all), similar ones and a draw of the others.

SMILES	Fh CTSL1 inh	UCH37 DUB inh	UBC13 polyUb	PREPL inh	PP5 primary	PP1 inh	UCH37 confirm
C#CCOCCOCCOCCNc1nc(N2CCN(C(=O)[C@H]([C@@H](C)O)n3cc(CCCCN)nn3)CC2)nc(N2CCN(C(=O)[C@H](CCCCN)n3cc(CCC(=O)O)nn3)CC2)n1	-2	-1	1	5	-1	-4	/
COc1cccc(C=NNc2cc(Cl)nc(C)n2)c1O	/	1	/	/	/	/	/
CCOc1ccc(C2/C(=C(/O)c3ccc(F)cc3)C(=O)C(=O)N2CCCN(C)C)cc1 (stereo not drawn)	-3	35*	-1	-7	1	-1	16
O=[N+]([O-])c1ccccc1NN=C1CC2CC=CC12 (stereo not drawn)	/	2	/	/	/	/	/
C#CCOCCOCCOCCNc1nc(N2CCN(C(=O)CCCCCCCCCCNC(=O)Cn3cc(C[C@@H](C)O)nn3)CC2)nc(N2CCN(C(=O)CCCCCCCCCCNC(=O)[C@H](CO)n3cc(CCCSC)nn3)CC2)n1	6	4	17	6	3	8	/
Cc1ccc(S(=O)(=O)/N=C2\C=C(Nc3ccc(O)cc3)C(=O)c3ccccc32)cc1	/	48*	-174	39	/	/	5
Cc1cc(NC(=O)c2cccc(Cl)c2)n[nH]1	-1	35*	0	-2	-2	-2	11
CCOC(=O)c1c(N2C(=O)C3CC(C)=C(C)CC3C2=O)sc(C)c1C (stereo not drawn)	-1	43*	-5	20	3	8	64*
CC(/C=C/c1ccc(O)cc1)=NO	/	3	/	/	/	/	/
NC1=C(Cl)C(=O)c2ccc(S(N)(=O)=O)cc2C1=O	/	89*	/	/	/	/	92*
Cc1ccccc1-n1c(=O)cc(N2CCc3ccccc3C2)[nH]c1=O	0	27*	-24	26	4	-3	32
N#C/C(=C\c1ccc(N2CCOCC2)o1)C(=O)NC1CCCCC1	10	30*	-122	20	5	2	20
O=C1C=C(Nc2ccccc2C(=O)O)c2ccccc2C1=O	29*	82*	-100	12	1	7	93*
N#CCSc1nc2ccccc2c(=O)n1CCCC(=O)NCc1ccco1	1	2	2	12	0	-3	/
Cc1ccc(C=NNC(=O)CSc2nc3ccccc3o2)cc1	/	3	/	/	/	/	/
O=C(NC1=C(NC2CCS(=O)(=O)C2)C(=O)c2ccccc2C1=O)c1ccccc1 (stereo not drawn)	10	62*	-91	11	5	3	60*
O=C(Nc1ccc(Cl)cc1)OCc1cc(-c2ccccc2Cl)on1	5	-6	-3	-20	3	-1	/
CC(=O)N(C1=C(N)C(=O)c2ccccc2C1=O)c1ccccc1	30*	37*	-65	3	2	-4	49
CCCC(C(=O)NC1CCCC1)N(C(=O)c1snc(C(N)=O)c1N)c1ccc(OCC)cc1 (stereo not drawn)	1	-10	-2	5	3	2	/
NC(=O)C1CCN(C2=C(Cl)C(=O)c3ccccc3C2=O)CC1	24*	82*	-166	8	7	0	17
Cc1ccc(-c2nn(-c3ccccc3)cc2C=NNC(=O)c2ccc(Br)o2)cc1	/	-6	/	/	/	/	/
CCCCOC(=O)CSc1nnc(-c2ccc(Cl)cc2Cl)o1	9	-3	-3	9	1	-1	/
CCOc1cc(C=NNC(=O)Cn2nnc3ccccc32)ccc1O	/	1	/	/	/	/	/
Cn1cccc1/C=C1\SC(=S)N(CC(=O)O)C1=O	7	25*	/	-2	-1	-1	30
O=C1C(Cl)=C(Nc2ccc3cn[nH]c3c2)C(=O)c2ccccc21	28*	46*	/	36	4	6	13
CC(NC(=O)COC(=O)c1ccc([N+](=O)[O-])o1)c1ccccc1 (stereo not drawn)	/	26*	-7	-4	/	/	7
COCCn1c(COc2ccc(C)cc2)nc2ccccc21	0	36*	10	-1	1	-2	3

Screening results (PubChem BioAssay)
